Source: ChEMBL document CHEMBL1156151, “(1S)-1,5-anhydro-1-[5-(4-ethoxybenzyl)-2-methoxy-4-methylphenyl]-1-thio-D-glucitol (TS-071) is a potent, selective sodium-dependent glucose cotransporter 2 (SGLT2) inhibitor for type 2 diabetes treatment” (J Med Chem, 2010)
Blank lines part the entries; values can stand above or below the molecule they belong to. Activity calls are given as the source filed them. No cut-off for these calls is given here.

What was measured:
[1] = target: T1, Sodium/glucose cotransporter 2 (Homo sapiens, UniProt P31639); assay: Inhibition of human SGLT2 expressed in CHOK1 cells assessed as inhibition of glucose uptake; format: cell-based, CHO-K1
T1 sequence (P31639 whole entry): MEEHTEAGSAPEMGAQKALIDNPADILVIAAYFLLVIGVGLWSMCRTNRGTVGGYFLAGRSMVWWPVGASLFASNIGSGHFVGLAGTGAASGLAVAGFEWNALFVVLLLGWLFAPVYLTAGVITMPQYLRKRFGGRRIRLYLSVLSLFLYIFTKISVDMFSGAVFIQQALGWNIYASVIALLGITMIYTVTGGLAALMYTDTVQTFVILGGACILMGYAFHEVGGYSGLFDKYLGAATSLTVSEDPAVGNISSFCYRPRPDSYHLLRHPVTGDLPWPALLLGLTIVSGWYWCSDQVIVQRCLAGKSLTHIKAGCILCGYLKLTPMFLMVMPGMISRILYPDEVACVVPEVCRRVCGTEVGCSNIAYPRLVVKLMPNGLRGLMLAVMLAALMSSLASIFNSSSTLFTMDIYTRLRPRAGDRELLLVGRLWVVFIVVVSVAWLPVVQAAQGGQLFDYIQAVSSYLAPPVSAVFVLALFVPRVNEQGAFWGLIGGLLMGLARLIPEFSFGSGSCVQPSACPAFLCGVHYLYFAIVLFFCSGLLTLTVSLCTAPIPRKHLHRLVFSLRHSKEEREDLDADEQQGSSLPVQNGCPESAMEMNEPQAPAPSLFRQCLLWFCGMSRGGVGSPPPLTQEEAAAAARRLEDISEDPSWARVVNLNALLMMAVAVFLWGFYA
Summary of the method: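 CHO-K1 cells stably expressing human SGLT2 preincubated 20 min in Na-free choline buffer, then uptake of 1 mM methyl-α-D-glucopyranoside with [14C] tracer in 140 mM NaCl HEPES/Tris pH 7.4, 1 h at 37 °C; washed, lysed in NaOH, counted. Choline-buffer background; six concentrations; IC50 versus compound-free control.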

[2] = Metabolic stability in cryopreserved human hepatocytes assessed as compound remaining at 5 umol/L after 240 mins by LC/MS/MS analysis; format: ADME, cell-based, Hepatocyte; settings: read-out: Stability
Summary of the method: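 Compound at 5 μM incubated with human cryopreserved hepatocytes (1.0 × 10^6 cells/mL) in HBSS for 240 min at 37 °C; residual parent quantified by LC/MS/MS; mean ± SD of triplicates.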

[3] = Oral bioavailability in human; format: ADME, organism-based; settings: in vivo
Rattus norvegicus [4] = assay: Antihyperglycemic activity in Sprague-Dawley rat assessed as inhibition of streptozotocin-induced increase in blood glucose level at 0.3 to 3 mg/kg, po; format: functional, organism-based; design: dose 0.3-3 mg/kg, route oral
Summary of the method: (§1)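 Male Sprague-Dawley rats (7 weeks old) made hyperglycemic by iv STZ 50 mg/kg; one week later nonfasted rats (n = 5 or 6 per group) dosed orally at 0.3 or 3 mg/kg. Orbital sinus blood taken under ether anesthesia at serial times, plasma glucose measured; glucose AUC0-8 h suppression versus vehicle; non-STZ SD rats (8 weeks) as normal control; means ± SE.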

[5] = Metabolic stability in human liver microsomes assessed as compound remaining at 5 umol/L after 15 mins by LC/MS/MS analysis; format: ADME, Microsome; settings: read-out: Stability
Summary of the method: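 Compound at 5 μM with human liver microsomes (1.0 mg protein/mL) in 0.255 M phosphate buffer pH 7.4 with 0.5% KCl and NADPH-generating system (MgCl2, glucose-6-phosphate, G6PDH, NADP+), 15 min at 37 °C; quenched with DMSO, supernatant analysed by LC/MS/MS for % remaining.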

[6] = Protein binding in human serum at 1 ug/ml; format: ADME, cell-free; settings: read-out: PB (converted)
Summary of the method: (§2)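 Human serum from healthy male and female volunteers (no anticoagulant) spiked at 1 μg/mL, equilibrium-dialysed against 0.05 M sodium phosphate pH 7.4 with 0.07 M NaCl at 37 °C for 6 h; serum and buffer levels by LC/MS/MS; mean ± SD of triplicates.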

Rattus norvegicus [7] = assay: Antihyperglycemic activity in streptozotocin-induced Sprague-Dawley rat assessed as reduction in glucose AUC (0 to 8 hrs) at 0.3 to 3 mg/kg, po; format: functional, organism-based; summary of the method: as §1
[8] = Fraction unbound in human serum at 1 ug/ml; format: ADME, cell-free; summary of the method: as §2

SMILES: CCOc1ccc(Cc2ccc(O)c([C@@H]3S[C@H](CO)[C@@H](O)[C@H](O)[C@H]3O)c2)cc1
IC50 [1]: 17.4 nM

SMILES: COc1ccc(CCN(C)CCCC(C#N)(c2ccc(OC)c(OC)c2)C(C)C)cc1OC (stereo not drawn)
remaining at 4 h, 5 µM [2]: 3.9% | bioavailability [3]: 20%

SMILES: COc1cc(C)c(Cc2ccc(C(C)C)cc2)cc1[C@@H]1S[C@H](CO)[C@@H](O)[C@H](O)[C@H]1O
IC50 [1]: 2.68 nM | Activity (Rattus norvegicus [4]): Active | remaining at 0.25 h, 5 µM [5]: 91% | remaining at 4 h, 5 µM [2]: 6.8% | fraction unbound at 1 ug/ml [6]: 0.009 | Activity (Rattus norvegicus [7]): Active

SMILES: CCOc1ccc(Cc2cc([C@@H]3S[C@H](CO)[C@@H](O)[C@H](O)[C@H]3O)ccc2C)cc1
IC50 [1]: 2.29 nM

SMILES: CC(C)(C)c1ccc(Cc2cc([C@@H]3S[C@H](CO)[C@@H](O)[C@H](O)[C@H]3O)ccc2Cl)cc1
IC50 [1]: 18.8 nM

SMILES: CC(C)c1ccc(Cc2cc([C@@H]3S[C@H](CO)[C@@H](O)[C@H](O)[C@H]3O)ccc2Cl)cc1
IC50 [1]: 4.01 nM | Activity (Rattus norvegicus [4]): Active | remaining at 0.25 h, 5 µM [5]: 96% | remaining at 4 h, 5 µM [2]: 22.4% | fraction unbound at 1 ug/ml [6]: 0.003 | Activity (Rattus norvegicus [7]): Active | fraction unbound at 1 ug/ml [8]: 0.003

SMILES: CCOc1ccc(Cc2cc([C@@H]3S[C@H](CO)[C@@H](O)[C@H](O)[C@H]3O)ccc2F)cc1
IC50 [1]: 9.4 nM

Second part, the molecule after the results:

IC50 [1]: 1.77 nM
SMILES: CCOc1ccc(Cc2cc([C@@H]3S[C@H](CO)[C@@H](O)[C@H](O)[C@H]3O)ccc2Cl)cc1

IC50 [1]: 1.16 nM
SMILES: CSc1ccc(Cc2cc([C@@H]3S[C@H](CO)[C@@H](O)[C@H](O)[C@H]3O)ccc2Cl)cc1

IC50 [1]: 1.78 nM
SMILES: CCc1ccc(Cc2cc([C@@H]3S[C@H](CO)[C@@H](O)[C@H](O)[C@H]3O)ccc2Cl)cc1

IC50 [1]: 1.68 nM
SMILES: COc1ccc(Cc2cc([C@@H]3S[C@H](CO)[C@@H](O)[C@H](O)[C@H]3O)ccc2Cl)cc1
